F508del corr – F508del CFTR correction, initial screen, CFBE line, single point; CFBE cells, YFP halide quenching; stimulated with forskolin plus potentiator P3; % fluorescence drop versus neutral controls; hit rate 0.36% among 350,000; activity (quench increase), % at 7.58 µM;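 active means mean added fluorescence quench of at least 8% versus neutral control, with both replicates also reaching 8%; inconclusive means only one of the mean or replicate conditions met; inactive means mean below 8% and not both replicates reaching 8%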;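 further: cells transiently co-express mutant CFTR-F508del with the halide-sensitive YFP; corrector assay measuring rescue of mutant channel to the surface after 24 h compound exposure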
GSIS activator – GLuc luminescence reporter in INS-1E cells, primary screen for activators of glucose-dependent secretion of insulin. INS-1E GLuc reporter insulin secretion, 2-3 h. activation, % at 16.6 µM. hit rate 0.61% among 370,000;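 active means lowest replicate activation of at least 40%, so every replicate reaches that level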;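 further: 0% = median of neutral control wells and 100% = median of IBMX positive control wells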
ERAP1 inh – human ERAP1 aminopeptidase inhibitors, primary screen, biochemical, single point, plate reader; AID 652197, 2013; inhibition, % at 10.7 µM; recombinant ERAP1, Leu-AMC fluorescence, 60 min; hit rate 0.15% among 340,000; Endoplasmic reticulum aminopeptidase 1 (Homo sapiens), Q9NZ08;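 active means mean replicate inhibition of at least 30%, or all replicates individually reaching that 30% level; inactive means mean below 30% and not every replicate reaching it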;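 further: 0% = neutral control wells and 100% = L-leucinethiol positive control wells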
E-selectin induc – E-selectin induction in HUVECs, primary screen, imaging, HUVEC, immunofluorescence imaging, single point; normalized: neutral wells 0, TNF-alpha wells 100; activation, % at 7.58 µM; hit rate 0.37% among 260,000;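 active means mean E-selectin-positive cell signal at least 10% of the positive control, reached in at least 60% of replicates, without over 20% cell loss; inconclusive means no rule given, readout overlaps actives, possibly toxicity-flagged; inactive means the rest, including those meeting only one limit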
Target sequence (P16581 whole entry, looked up): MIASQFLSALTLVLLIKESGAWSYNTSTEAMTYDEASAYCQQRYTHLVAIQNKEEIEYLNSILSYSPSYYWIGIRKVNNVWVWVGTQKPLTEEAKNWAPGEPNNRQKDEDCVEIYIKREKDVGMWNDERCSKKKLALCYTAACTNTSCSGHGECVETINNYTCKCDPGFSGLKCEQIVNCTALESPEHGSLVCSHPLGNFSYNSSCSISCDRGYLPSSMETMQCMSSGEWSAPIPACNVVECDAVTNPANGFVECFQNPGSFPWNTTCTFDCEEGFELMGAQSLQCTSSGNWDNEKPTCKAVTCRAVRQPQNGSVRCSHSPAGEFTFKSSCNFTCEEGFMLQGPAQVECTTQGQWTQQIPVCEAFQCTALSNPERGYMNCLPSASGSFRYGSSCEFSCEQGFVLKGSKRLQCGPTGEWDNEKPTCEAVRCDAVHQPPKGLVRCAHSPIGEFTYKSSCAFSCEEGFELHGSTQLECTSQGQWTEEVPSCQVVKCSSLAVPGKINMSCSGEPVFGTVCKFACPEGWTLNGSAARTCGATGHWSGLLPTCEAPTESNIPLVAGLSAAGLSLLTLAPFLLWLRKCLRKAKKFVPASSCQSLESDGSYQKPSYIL
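Assay system: HUVEC, human umbilical vein endothelial cells / Amount: 3,000 HUVEC/well / Controls: TNF-alpha positive control, DMSO neutral control / Compound dosing: single concentration / Medium: EGM-2 over gelatin coat / Evaluation: percent E-selectin-positive cells / Signal: immunofluorescence imaging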
miR122 inh – miR-122 Renilla sensor signal increase in Huh7, primary screen, miR-122 inhibitor project, cell-based, single point, plate reader | Huh7 miR-122 Renilla luciferase sensor, 48 h; neutral wells = 0, positive control = 100 | activation (reporter increase), % at 12.5 µM | hit rate 0.3% among 340,000 | AID 602342, 2012;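 active means mean replicate activation score at least 90 and every replicate individually at or above 90; inconclusive means only one of the two criteria met; inactive means neither criterion met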;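 further: higher luciferase means less miR-122 activity so hits act as miR-122 inhibitors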
DENV2 CPE rescue – inhibitors of DENV2 cytopathic effect, primary screen, cell-based, plate reader, single concentration; DENV2-infected cells, cytopathic effect rescue; CPE inhibition, % at 9.99 µM; hit rate 1.7% among 350,000; AID 651640, 2012; in the data active means CPE inhibition above about 20%, passing the limit was not always enough; inconclusive means no clear call, values can overlap the other calls; tested in BHK-21 cells;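 further: 0% = median of neutral control wells and 100% = median of positive control wells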
An asterisk follows results filed as active; ? = inconclusive; . = no result shown; [ ] = dose if it differs, or a comment. Hits are enriched below; roughly 2.6% of the tested compounds scored in any of these assays.

SMILES	F508del corr	GSIS activator	ERAP1 inh	E-selectin induc	miR122 inh	DENV2 CPE rescue
COc1cc(CN2CC3(CCN(S(=O)(=O)c4cn(C)cn4)CC3)c3c(n(C)c4cc(OC)ccc34)[C@H]2CO)cc(OC)c1	-3	24	-1	0	.	7
C[C@H](CO)N1C[C@H](C)[C@@H](CN(C)C(=O)NC2CCCCC2)Oc2ccc(NC(=O)Nc3ccccc3)cc2CC1=O	0	-13	-3	0	1[16.7 µM]	46*
Cc1noc(C)c1NC(=O)Nc1ccc2c(c1)C(=O)N([C@H](C)CO)C[C@H](C)[C@@H](CN(C)C(=O)Nc1ccc(C(F)(F)F)cc1)OCCCC[C@@H](C)O2	-2	-7	-2	0	21[16.7 µM]	-3
O=C(Nc1cccc(S(=O)(=O)N2CCCCCC2)c1)c1ccc2ccccc2n1	.	-9	-1	.	9	22*
C[C@H](CO)N1C[C@H](C)[C@@H](CN(C)Cc2ccc(F)cc2)OCc2ccccc2-c2c(n(C)c3ccccc23)C1=O	.	-17	.	.	.	.
CC(C)CCn1c(N2CCCC2)nc2c1c(=O)[nH]c(=O)n2C	1	46*	-4	.	.	11
FC(F)Sc1ccc(NC(=S)NC2CCCCC2)cc1	.	-19	.	.	121*	.
COc1ccc(S(=O)(=O)N(C)C[C@@H]2Oc3c(NC(=O)Nc4ccc5c(c4)OCO5)cccc3C(=O)N([C@@H](C)CO)C[C@@H]2C)cc1	1	-7	1	5	-8[16.7 µM]	27*
COc1ccc(Br)cc1C(=O)Nc1ccc(NC(=O)c2ccco2)cc1	.	2	.	.	-1	.
Cc1c(Cl)cccc1NC(=O)CC1Oc2ccccc2NC1=O (stereo unspecified)	5	0	-2	.	.	35*
CC(=O)[C@@]1(O)CC[C@H]2[C@@H]3CCC4=CC(=O)CC[C@]4(C)[C@H]3CC[C@@]21C	-2	.	-3	0	-4	-3
O=c1[nH]c(=O)n2c(c1-c1ccccc1)OC(CBr)C2 (stereo unspecified)	.	.	-9	.	-6	75*
COc1ccc(Cl)cc1N(CC(=O)N1CCCC1)S(=O)(=O)c1ccc(C)cc1	-1	10	1	1	141*	1
COc1cc2c(C#CCCO)c(-c3ccc(C#N)cc3)oc(=O)c2cc1OC	-1	6	.	0	-3	-12
COc1ccc(S(=O)(=O)N(C)C[C@@H]2OCCCC[C@H](C)Oc3ccc(NC(=O)NC(C)C)cc3C(=O)N([C@@H](C)CO)C[C@H]2C)cc1	-3	2	-1	0	12[16.7 µM]	49*
O=C(Nc1ccccc1F)N1CC(=O)N2[C@H](CO)[C@@H](c3ccc(-c4ccccc4)cc3)[C@H]2C1	-1	15	-1	0	.	43*
COc1cccc(C(=O)Nc2ccc3c(c2)C(=O)N(C)C[C@@H](OC)[C@@H](C)CN[C@@H](C)CO3)c1	1	-7	2	0	.	-1
CC(=O)OC(COC1C[C@@H]2CC[C@@]1(C)C2(C)C)C[N+]1(C)CCCCC1 (stereo partly specified)	1	.	100*	.	.	0
CC(=O)Nc1ccc(/C=N/NC(=O)CC2CCCCC2)cc1	-1	-2	-2	.	-1	14
COc1ccc(-c2ccc(SCC(=O)c3ccc(F)cc3)nn2)cc1OC	2	26	-5	-1	.	4
FC(F)(F)c1cccnc1Oc1ccc(C2=NCCS2)cc1	0	.	1	.	-3	68*
CO[C@@H]1CN(C)C(=O)c2cc(NC(=O)NC(C)C)ccc2OC[C@@H](C)N(C(=O)CN(C)C)C[C@H]1C	1	10	2	0	.	-5
Clc1ccc(-c2ccc(C=Nc3ccc(N4CCOCC4)cc3)o2)c(Cl)c1	2	-7	0	.	-5	?
CC(C)NC(=O)N(C)C[C@@H]1Oc2ccc(NC(=O)CCC(F)(F)F)cc2CC(=O)N([C@@H](C)CO)C[C@@H]1C	0	23	3	25	0[16.7 µM]	2
